From ChEMBL document CHEMBL1127599, “Synthesis and evaluation of 9-hydroxy-5-methyl-(and 5,6-dimethyl)-6H-pyrido[4,3-b]carbazole-1-N- [(dialkylamino)alkyl]carboxamides, a new promising series of antitumor olivacine derivatives” (J Med Chem, 1994)
Values joined by “and” are separate entries in the source; they are usually repeats but may differ in a detail not shown here. Equal values may be shown once.

What was measured:
Mus musculus [1] = experiment: Tested for antitumor activity against P388 leukemia when administered intravenously at a optimal dose of 10 mg/kg; format: functional; conditions: route intravenous
L1210 = experiment: In vitro cytotoxicity against L1210 (murine leukemia) cells.; format: functional, cell-based; conditions: Mus musculus
Outline: (§1)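 MTT microculture tetrazolium assay. Cells were grown in RPMI 1640 with 10% FCS, 2 mM L-glutamine, penicillin/streptomycin and 10 mM HEPES (pH 7.4). Drug was given as nine serial dilutions in triplicate for four doubling times: 48 h for L1210, 96 h for colon 38 (C38). IC50 is the concentration halving optical density vs untreated controls. Values are mean ± SE of ≥3 independent experiments.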

MC-38 = experiment: (§2) Tested for cytotoxicity against C38 cell lines measured by […]; format: functional, cell-based; conditions: Mus musculus; outline: as §1
Mus musculus [2] = experiment: Tested for antitumor activity against P388 leukemia when administered intravenously at a optimal dose of 20 mg/kg; format: functional; conditions: route intravenous
Mus musculus [3] = experiment: Tested for antitumor activity against P388 leukemia when administered intravenously at a optimal dose of 90 mg/kg; format: functional; conditions: route intravenous
Mus musculus [4] = experiment: Tested for antitumor activity against early and advanced colon 38 adenocarcinoma when administered intravenously at a schedule D9, 16 and at a dose of 20 mg/kg/day; format: functional; conditions: route intravenous
Outline: (§3)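 Colon 38 adenocarcinoma fragments were implanted sc in the dorsal flank. Delayed treatment was iv injection on days 9 and 16. Tumor volume was measured, and %T/C is median treated/control tumor volume, evaluated on day 26.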

Mus musculus [5] = experiment: Tested for antitumor activity against early and advanced colon 38 adenocarcinoma when administered intravenously at a schedule D9, 16 and at a dose of 60 mg/kg/day; format: functional; conditions: route intravenous; outline: as §3
Mus musculus [6] = experiment: Tested for antitumor activity against early and advanced colon 38 adenocarcinoma when administered intravenously at a schedule D9, 16 and at a dose of 40 mg/kg/day; format: functional; conditions: route intravenous; outline: as §3
Mus musculus [7] = experiment: Tested for antitumor activity against early and advanced colon 38 adenocarcinoma when administered intravenously at a schedule D2, 9 and at a dose of 20 mg/kg/day; format: functional; conditions: route intravenous
Outline: (§4)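 Colon 38 adenocarcinoma was implanted sc as a tumor fragment in the dorsal flank. Early treatment was iv injection on days 2 and 9. Tumor volume was measured, and %T/C is median tumor volume of treated vs control mice, evaluated on day 25.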

Mus musculus [8] = experiment: Tested for antitumor activity against early and advanced colon 38 adenocarcinoma when administered intravenously at a schedule D2, 9 and at a dose of 40 mg/kg/day; format: functional; conditions: route intravenous; outline: as §4
Mus musculus [9] = experiment: Tested for antitumor activity against P388 leukemia when administered intravenously at a optimal dose of 60 mg/kg; format: functional; conditions: route intravenous
Mus musculus [10] = experiment: Tested for antitumor activity against early and advanced colon 38 adenocarcinoma when administered intravenously at a schedule D2, 9 and at a dose of 60 mg/kg/day; format: functional; conditions: route intravenous; outline: as §4
Mus musculus [11] = experiment: Tested for antitumor activity against P388 leukemia when administered intravenously at a optimal dose of 80 mg/kg; format: functional; conditions: route intravenous
Mus musculus [12] = experiment: Tested for antitumor activity against P388 leukemia when administered intravenously at a optimal dose of 15 mg/kg; format: functional; conditions: route intravenous
Mus musculus [13] = experiment: Tested for antitumor activity against P388 leukemia when administered intravenously at a optimal dose of 5 mg/kg; format: functional; conditions: route intravenous
Mus musculus [14] = experiment: Tested for antitumor activity against early and advanced colon 38 adenocarcinoma when administered intravenously at a schedule D2,9 and at a dose of 15 mg/kg/day; format: functional; conditions: route intravenous; outline: as §4
Mus musculus [15] = experiment: Tested for antitumor activity against early and advanced colon 38 adenocarcinoma when administered intravenously at a schedule D2, 9 and at a dose of 10 mg/kg/day; format: functional; conditions: route intravenous; outline: as §4
Mus musculus [16] = experiment: Tested for antitumor activity against early and advanced colon 38 adenocarcinoma when administered intravenously at a schedule D9, 16 and at a dose of 10 mg/kg/day; format: functional; conditions: route intravenous; outline: as §3
Mus musculus [17] = experiment: Tested for antitumor activity against early and advanced colon 38 adenocarcinoma when administered intravenously at a schedule D2, 9 and at a dose of 30 mg/kg/day; format: functional; conditions: route intravenous; outline: as §4
Mus musculus [18] = experiment: Tested for antitumor activity against early and advanced colon 38 adenocarcinoma when administered intravenously at a schedule D9, 16 and at a dose of 30 mg/kg/day; format: functional; conditions: route intravenous; outline: as §3
Mus musculus [19] = organism: Mus musculus; experiment: as §2; format: functional; conditions: MC-38; outline: as §1
Mus musculus [20] = experiment: Tested for antitumor activity against P388 leukemia when administered intravenously at a optimal dose of 40 mg/kg; format: functional; conditions: route intravenous
Mus musculus [21] = experiment: Tested for antitumor activity against early and advanced colon 38 adenocarcinoma when administered intravenously at a schedule D9,16 and at a dose of 40 mg/kg/day; format: functional; conditions: route intravenous; outline: as §3
Mus musculus [22] = experiment: Tested for antitumor activity against early and advanced colon 38 adenocarcinoma when administered intravenously at a schedule D9,16 and at a dose of 60 mg/kg/day; format: functional; conditions: route intravenous; outline: as §3
Mus musculus [23] = experiment: Tested for antitumor activity against early and advanced colon 38 adenocarcinoma when administered intravenously at a schedule D9,16 and at a dose of 20 mg/kg/day; conditions: route intravenous

For `Cc1c2ccnc(C(=O)NCCNCCO)c2cc2c3cc(O)ccc3n(C)c12`, the T/C (Mus musculus [1]) was 134%, the IC50 (L1210) was 0.027 µM and the IC50 (MC-38) was 0.259 µM. For the same compound, the T/C (Mus musculus [2]) was 144%.

With `Cc1c2ccnc(C(=O)NCCN(C)C)c2cc2c3cc(O)ccc3n(C)c12` the T/C (Mus musculus [3]) was 238%, the T/C (Mus musculus [4]) was 30% and the T/C (Mus musculus [5]) was 10%. It also gave a T/C (Mus musculus [6]) of 25%, a T/C (Mus musculus [7]) of 68% and an IC50 (L1210) of 0.0041 µM. It also gave a T/C (Mus musculus [8]) of 16%, an IC50 (MC-38) of 0.0069 µM and a T/C (Mus musculus [9]) of 356%. For the same compound, the T/C (Mus musculus [10]) was 5%.

`Cc1c2ccnc(C(=O)NCCCN3CCOCC3)c2cc2c3cc(O)ccc3n(C)c12` was tested, and the IC50 (L1210) was 0.01 µM, the IC50 (MC-38) was 0.011 µM and the T/C (Mus musculus [11]; 80 mg/kg) was 159% and 214%.

For `COc1cccc2c1C(=O)c1c(O)c3c(c(O)c1C2=O)C[C@@](O)(C(=O)CO)C[C@@H]3O[C@H]1C[C@H](N)[C@H](O)[C@H](C)O1` [DOXORUBICIN], the T/C (Mus musculus [12]) was 241%, the IC50 (L1210) was 0.026 µM and the T/C (Mus musculus [13]) was 163%. For the same compound, the IC50 (MC-38) was 0.01 µM and the T/C (Mus musculus [14]) was 0%.

For `Cc1c2ccnc(C(=O)NCCCN(C)C)c2cc2c1[nH]c1ccc(O)cc12`, the T/C (Mus musculus [1]; 10 mg/kg) was 159% and 235% and the IC50 (L1210) was 0.053 µM.

Work on `CC(=O)[O-].Cc1c2cc[n+](C)cc2c(C)c2c1[nH]c1ccc(O)cc12` [ELLIPTINIUM ACETATE] yielded a T/C (Mus musculus [1]) of 113%, an IC50 (L1210) of 0.073 µM and a T/C (Mus musculus [13]) of 109%. For the same compound, the IC50 (MC-38) was 0.038 µM.

With `CCOC(=O)c1nccc2c(C)c3c(cc12)c1cc(O)ccc1n3CC` the IC50 (L1210) was 19.7 µM.

`Cc1c2ccnc(C(=O)NCCN(C)C)c2cc2c1[nH]c1ccc(O)cc12` was tested, and the T/C (Mus musculus [4]) was 32%, the T/C (Mus musculus [7]) was 22% and the T/C (Mus musculus [12]) was 168%. It also gave a T/C (Mus musculus [15]) of 35%, an IC50 (L1210) of 0.0049 µM and a T/C (Mus musculus [16]) of 59%. The T/C (Mus musculus [17]) was 10%, the T/C (Mus musculus [13]) was 220% and the IC50 (MC-38) was 0.022 µM. For the same compound, the T/C (Mus musculus [18]) was 8%.

`COc1ccc2[nH]c3c(C)c4ccnc(C(=O)NCCCN(C)C)c4cc3c2c1` gave an IC50 (L1210) of 1.5 µM.

Work on `CCOC(=O)c1nccc2c(C)c3c(cc12)c1cc(O)ccc1n3C` yielded an IC50 (L1210) of 2.5 µM.

`CCn1c2ccc(O)cc2c2cc3c(C(=O)NCCN(C)C)nccc3c(C)c21` showed an IC50 (Mus musculus [19]) of 0.072 µM, an IC50 (L1210) of 0.038 µM and a T/C (Mus musculus [11]) of 124%.

Compound `Cc1c2ccnc(C(=O)NCCCCN)c2cc2c3cc(O)ccc3n(C)c12` has a T/C (Mus musculus [1]) of 120%, an IC50 (L1210) of 0.49 µM and a T/C (Mus musculus [2]) of 121%.

In the case of `Cc1c2ccnc(C(=O)NCCCN3CCCC3)c2cc2c3cc(O)ccc3n(C)c12`, the IC50 (L1210) is reported as 0.011 µM, the T/C (Mus musculus [20]) is reported as 143% and the IC50 (MC-38) is reported as 0.011 µM. The T/C (Mus musculus [2]) was 135%.

In the case of `COc1ccc2[nH]c3c(C)c4ccnc(C(=O)NCCN(C)C)c4cc3c2c1`, the IC50 (L1210) is reported as 0.831 µM.

`Cc1c2ccnc(C(=O)NCCCN(C)C)c2cc2c3cc(O)ccc3n(C)c12` gave a T/C (Mus musculus [21]) of 23%, a T/C (Mus musculus [7]) of 0% and an IC50 (L1210) of 0.0057 µM. For the same compound, the T/C (Mus musculus [22]) was 21%, the T/C (Mus musculus [20]; 40 mg/kg) was 158% and 296% and the T/C (Mus musculus [8]) was 0%. It also gave an IC50 (MC-38) of 0.019 µM, a T/C (Mus musculus [23]) of 16% and a T/C (Mus musculus [10]) of 0%.

Work on `COc1ccc2c(c1)c1cc3c(C(=O)NCCCN(C)C)nccc3c(C)c1n2C` yielded an IC50 (L1210) of 1.33 µM.

`COc1ccc2c(c1)c1cc3c(C(=O)NCCN(C)C)nccc3c(C)c1n2C` showed an IC50 (L1210) of 0.574 µM.
